In ChEMBL document CHEMBL1821676, “Click to a focused library of benzyl 6-triazolo(hydroxy)benzoic glucosides: novel construction of PTP1B inhibitors on a sugar scaffold” (Eur J Med Chem, 2011):

Biological target: T1, Tyrosine-protein phosphatase non-receptor type 1 (Homo sapiens, UniProt P18031)
T1 sequence (P18031 whole entry): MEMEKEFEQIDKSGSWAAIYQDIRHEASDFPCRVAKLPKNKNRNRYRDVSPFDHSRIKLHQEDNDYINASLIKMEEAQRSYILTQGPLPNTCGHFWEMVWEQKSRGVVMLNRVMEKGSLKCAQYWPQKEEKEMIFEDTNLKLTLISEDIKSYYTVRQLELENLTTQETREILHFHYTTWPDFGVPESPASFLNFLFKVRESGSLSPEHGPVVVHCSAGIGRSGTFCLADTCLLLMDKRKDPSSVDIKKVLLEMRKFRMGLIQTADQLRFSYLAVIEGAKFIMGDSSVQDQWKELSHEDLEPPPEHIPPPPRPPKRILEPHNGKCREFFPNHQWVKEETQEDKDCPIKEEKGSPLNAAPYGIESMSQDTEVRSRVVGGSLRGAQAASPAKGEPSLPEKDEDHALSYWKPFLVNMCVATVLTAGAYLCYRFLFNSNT
Assay: Inhibition of human recombinant PTP1B expressed in CHO cells assessed as p-nitorphenol production after 2 mins by microplate reader
Format: cell-based
Method in brief: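 Recombinant human PTP1B catalytic domain (30 nM) with 2 mM pNPP in 50 mM MOPS, pH 6.5, at 30 °C. pNP release was read continuously at 405 nm for 2 min, and the initial rate was taken from the early linear region. Inhibitors were diluted around the estimated IC50. IC50 came from a nonlinear fit of % inhibition vs [I] using a Hill-coefficient equation.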

IC50 | Compound
> 100 µM | O=C(O)c1cc(O)cc(O)c1 [3,5-DIHYDROXYBENZOIC ACID]
> 100 µM | O=C(O)c1cccc(O)c1 [3-HYDROXYBENZOIC ACID]
> 100 µM | O=C(O)c1cc(O)ccc1O [GENTISIC ACID]
